{
  "source": "ChEMBL document CHEMBL1138940",
  "about": "“Design and synthesis of orally efficacious benzimidazoles as melanin-concentrating hormone receptor 1 antagonists” (Bioorg Med Chem Lett, 2006)",
  "data": [
    {"system": "Rattus norvegicus", "assay": "AUC(0-6h) in rat at 10 mg/kg, po", "conditions": "in vivo", "units": {"AUC": "ng·h/mL"}, "values": [
      {"smiles": "CC(=O)N1CCC(=C(c2ccc(-c3cccc(C#N)c3)cc2)c2nc3cc(F)c(C(F)(F)F)cc3[nH]2)CC1", "AUC": 5250},
      {"smiles": "N#Cc1ccc(F)c(-c2ccc(C(=C3CCN(CC4CC4)CC3)c3nc4cc(C(F)(F)F)c(F)cc4[nH]3)cc2)c1", "AUC": 3000},
      {"smiles": "N#Cc1cccc(-c2ccc(C(=C3CCN(CC4CC4)CC3)c3nc4cc(Cl)c(Cl)cc4[nH]3)cc2)c1", "AUC": 6640},
      {"smiles": "CN(C)C(=O)N1CCC(=C(c2ccc(-c3cccc(C#N)c3)cc2)c2nc3cc(F)c(C(F)(F)F)cc3[nH]2)CC1", "AUC": 1290}
    ]},
    {"target": "Melanin-concentrating hormone receptor 2 (Homo sapiens) (UniProt Q969V1)", "sequence (Q969V1 whole entry)": "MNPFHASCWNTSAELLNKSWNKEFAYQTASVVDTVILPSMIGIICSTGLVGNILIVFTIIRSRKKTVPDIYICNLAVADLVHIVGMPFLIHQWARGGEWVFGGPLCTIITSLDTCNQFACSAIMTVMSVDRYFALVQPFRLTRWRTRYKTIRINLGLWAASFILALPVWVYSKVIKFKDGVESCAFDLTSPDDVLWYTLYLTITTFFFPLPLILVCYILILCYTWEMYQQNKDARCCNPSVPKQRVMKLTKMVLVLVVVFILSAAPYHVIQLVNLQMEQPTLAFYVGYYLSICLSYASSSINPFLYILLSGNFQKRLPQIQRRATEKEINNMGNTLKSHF", "assay": "Binding affinity to human MCHR2 assessed as inhibition of MCH-mediated calcium ion influx by FLIPR assay", "assay_type": "functional", "conditions": "not given", "units": {"Activity": "µM"}, "values": [
      {"smiles": "N#Cc1cccc(-c2ccc(C(=C3CCN(CC(N)=O)CC3)c3nc4cc(F)c(C(F)(F)F)cc4[nH]3)cc2)c1", "Activity": "> 3"},
      {"smiles": "CC(=O)N1CCC(=C(c2ccc(-c3cccc(C#N)c3)cc2)c2nc3cc(F)c(C(F)(F)F)cc3[nH]2)CC1", "Activity": "> 3"},
      {"smiles": "N#Cc1cccc(-c2ccc(C(=C3CCN(CC4CC4)CC3)c3nc4cc(C(F)(F)F)c(F)cc4[nH]3)cc2)c1", "Activity": "> 3"},
      {"smiles": "Cn1cccc1C(=O)N1CCC(=C(c2ccc(-c3cccc(C#N)c3)cc2)c2nc3cc(F)c(C(F)(F)F)cc3[nH]2)CC1", "Activity": "> 3"},
      {"smiles": "N#Cc1cccc(-c2ccc(C(=C3CCN(CC4CC4)CC3)c3nc4cc(F)c(F)cc4[nH]3)cc2)c1", "Activity": "> 3"},
      {"smiles": "NC(=O)c1cccc(-c2ccc(C(=C3CCN(CC4CC4)CC3)c3nc4cc(F)c(C(F)(F)F)cc4[nH]3)cc2)c1", "Activity": "> 3"},
      {"smiles": "CCN(CC)C(=O)N1CCC(=C(c2ccc(-c3cccc(C#N)c3)cc2)c2nc3cc(F)c(C(F)(F)F)cc3[nH]2)CC1", "Activity": "> 3"},
      {"smiles": "CC(C)S(=O)(=O)N1CCC(=C(c2ccc(-c3cccc(C#N)c3)cc2)c2nc3cc(F)c(C(F)(F)F)cc3[nH]2)CC1", "Activity": "> 3"},
      {"smiles": "N#Cc1cccc(-c2ccc(C(=C3CCN(C(=O)c4cccs4)CC3)c3nc4cc(C(F)(F)F)c(F)cc4[nH]3)cc2)c1", "Activity": "> 3"},
      {"smiles": "N#Cc1ccc(F)c(-c2ccc(C(=C3CCN(CC4CC4)CC3)c3nc4cc(F)c(C(F)(F)F)cc4[nH]3)cc2)c1", "Activity": "> 3"},
      {"smiles": "CS(=O)(=O)N1CCC(=C(c2ccc(-c3cccc(C#N)c3)cc2)c2nc3cc(F)c(C(F)(F)F)cc3[nH]2)CC1", "Activity": "> 3"},
      {"smiles": "CCN(CC)CCN1CCC2(CC1)CC2(c1ccc(-c2cccc(C#N)c2)cc1)c1nc2cc(F)c(C(F)(F)F)cc2[nH]1", "note": "(stereo not given)", "Activity": "> 3"},
      {"smiles": "CN(C)C(=O)N1CCC2(CC1)CC2(c1ccc(-c2cccc(C#N)c2)cc1)c1nc2cc(F)c(C(F)(F)F)cc2[nH]1", "note": "(stereo not given)", "Activity": "> 3"},
      {"smiles": "N#Cc1cccc(-c2ccc(C(=C3CCN(CC4CC4)CC3)c3nc4cc(C#N)ccc4[nH]3)cc2)c1", "Activity": "> 3"},
      {"smiles": "N#Cc1cnc(O)c(-c2ccc(C(=C3CCN(CC4CC4)CC3)c3nc4cc(F)c(C(F)(F)F)cc4[nH]3)cc2)c1", "Activity": "> 3"},
      {"smiles": "N#Cc1cccc(-c2ccc(C(=C3CCNCC3)c3nc4cc(C(F)(F)F)c(F)cc4[nH]3)cc2)c1", "Activity": "> 3"},
      {"smiles": "CC(C)S(=O)(=O)N1CCC2(CC1)CC2(c1ccc(-c2cccc(C#N)c2)cc1)c1nc2cc(F)c(C(F)(F)F)cc2[nH]1", "note": "(stereo not given)", "Activity": "> 3"},
      {"smiles": "N#Cc1cccc(-c2ccc(C3(c4nc5cc(C(F)(F)F)c(F)cc5[nH]4)CC34CCN(C(=O)N3CCCC3)CC4)cc2)c1", "note": "(stereo not given)", "Activity": "> 3"},
      {"smiles": "N#Cc1cccc(-c2ccc(C(=C3CCN(CC4CC4)CC3)c3nc4cc(Cl)c(Cl)cc4[nH]3)cc2)c1", "Activity": "> 3"},
      {"smiles": "CN(C)C(=O)N1CCC(=C(c2ccc(-c3cccc(C#N)c3)cc2)c2nc3cc(F)c(C(F)(F)F)cc3[nH]2)CC1", "Activity": "> 3"}
    ]},
    {"system": "Mus musculus", "assay": "Inhibition of cumulative food intake in DIO mouse at 30 mg/kg, po after 24 hrs", "assay_type": "functional", "conditions": "not given", "summary_of_the_method": "(§1)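 Diet-induced obese mice were fasted 24 h, then given 30 mg/kg orally 1 h before dark onset. Food was returned at dark onset, and cumulative intake was measured at 2, 6 and 24 h. Results are expressed as percent inhibition versus vehicle-treated controls.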", "units": {"inhibition in vivo at 30 mg/kg": "%"}, "values": [
      {"smiles": "N#Cc1cccc(-c2ccc(C(=C3CCN(CC4CC4)CC3)c3nc4cc(C(F)(F)F)c(F)cc4[nH]3)cc2)c1", "inhibition in vivo at 30 mg/kg": 18.6},
      {"smiles": "N#Cc1cccc(-c2ccc(C(=C3CCN(CC4CC4)CC3)c3nc4cc(Cl)c(Cl)cc4[nH]3)cc2)c1", "inhibition in vivo at 30 mg/kg": 26.8}
    ]},
    {"target": "Melanin-concentrating hormone receptor 1 (Mus musculus) (UniProt Q8JZL2)", "sequence (Q8JZL2 whole entry)": "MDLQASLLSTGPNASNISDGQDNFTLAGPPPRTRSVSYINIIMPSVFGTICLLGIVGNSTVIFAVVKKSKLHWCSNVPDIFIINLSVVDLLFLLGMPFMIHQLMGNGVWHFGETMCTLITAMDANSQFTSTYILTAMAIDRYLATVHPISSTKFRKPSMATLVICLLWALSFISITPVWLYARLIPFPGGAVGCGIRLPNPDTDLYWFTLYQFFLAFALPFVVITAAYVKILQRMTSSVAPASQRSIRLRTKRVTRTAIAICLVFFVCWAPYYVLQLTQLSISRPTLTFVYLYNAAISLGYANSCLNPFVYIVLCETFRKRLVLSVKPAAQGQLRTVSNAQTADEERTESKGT", "assay": "Inhibition of MCH-ADO binding to mouse brain at 30 mg/kg, po after 24 hrs", "assay_type": "functional, organism-based", "design": "dose 30 mg/kg", "conditions": "not given", "summary_of_the_method": "(§2)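 Mouse ex vivo receptor binding after a single 30 mg/kg oral dose: MCH-ADO binding was measured at 6 h and 24 h post-dose and expressed as percent inhibition relative to vehicle controls, mean ± SEM, n = 3.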", "units": {"inhibition": "%"}, "values": [
      {"smiles": "N#Cc1cccc(-c2ccc(C(=C3CCN(CC4CC4)CC3)c3nc4cc(C(F)(F)F)c(F)cc4[nH]3)cc2)c1", "inhibition": 84},
      {"smiles": "N#Cc1ccc(F)c(-c2ccc(C(=C3CCN(CC4CC4)CC3)c3nc4cc(F)c(C(F)(F)F)cc4[nH]3)cc2)c1", "inhibition": 80},
      {"smiles": "N#Cc1cccc(-c2ccc(C(=C3CCN(CC4CC4)CC3)c3nc4cc(Cl)c(Cl)cc4[nH]3)cc2)c1", "inhibition": 54}
    ]},
    {"system": "Mus musculus", "assay": "Inhibition of cumulative food intake in DIO mouse at 30 mg/kg, po after 6 hrs", "assay_type": "functional", "conditions": "not given", "summary_of_the_method": "as §1", "units": {"inhibition in vivo at 30 mg/kg": "%"}, "values": [
      {"smiles": "N#Cc1cccc(-c2ccc(C(=C3CCN(CC4CC4)CC3)c3nc4cc(C(F)(F)F)c(F)cc4[nH]3)cc2)c1", "inhibition in vivo at 30 mg/kg": 32.6},
      {"smiles": "N#Cc1cccc(-c2ccc(C(=C3CCN(CC4CC4)CC3)c3nc4cc(Cl)c(Cl)cc4[nH]3)cc2)c1", "inhibition in vivo at 30 mg/kg": 41.8}
    ]},
    {"system": "Mus musculus", "assay": "Inhibition of cumulative food intake in DIO mouse at 30 mg/kg, po after 2 hrs", "assay_type": "functional", "conditions": "not given", "summary_of_the_method": "as §1", "units": {"inhibition in vivo at 30 mg/kg": "%"}, "values": [
      {"smiles": "N#Cc1cccc(-c2ccc(C(=C3CCN(CC4CC4)CC3)c3nc4cc(C(F)(F)F)c(F)cc4[nH]3)cc2)c1", "inhibition in vivo at 30 mg/kg": 31},
      {"smiles": "N#Cc1cccc(-c2ccc(C(=C3CCN(CC4CC4)CC3)c3nc4cc(Cl)c(Cl)cc4[nH]3)cc2)c1", "inhibition in vivo at 30 mg/kg": 37.4}
    ]},
    {"target": "T1, Melanin-concentrating hormone receptor 1 (Homo sapiens, UniProt Q99705)", "T1 sequence (Q99705 whole entry)": "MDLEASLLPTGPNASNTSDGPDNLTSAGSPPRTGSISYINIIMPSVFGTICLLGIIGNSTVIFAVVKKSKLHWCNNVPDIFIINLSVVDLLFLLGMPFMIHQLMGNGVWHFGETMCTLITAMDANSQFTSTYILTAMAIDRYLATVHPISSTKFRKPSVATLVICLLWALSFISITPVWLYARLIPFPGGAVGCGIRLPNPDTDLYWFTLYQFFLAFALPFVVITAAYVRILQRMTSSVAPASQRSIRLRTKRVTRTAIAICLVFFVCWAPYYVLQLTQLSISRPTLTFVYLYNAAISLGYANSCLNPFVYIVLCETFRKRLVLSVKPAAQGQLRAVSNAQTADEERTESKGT", "assay": "Binding affinity to human MCHR1 by radioligand binding assay", "conditions": "not given", "units": {"Ki": "nM"}, "values": [
      {"smiles": "CC(=O)N1CCC(=C(c2ccc(-c3cccc(C#N)c3)cc2)c2nc3cc(F)c(C(F)(F)F)cc3[nH]2)CC1", "Ki": 31},
      {"smiles": "N#Cc1cccc(-c2ccc(C(=C3CCN(CC4CC4)CC3)c3nc4cc(F)c(F)cc4[nH]3)cc2)c1", "Ki": 52},
      {"smiles": "CCN(CC)C(=O)N1CCC(=C(c2ccc(-c3cccc(C#N)c3)cc2)c2nc3cc(F)c(C(F)(F)F)cc3[nH]2)CC1", "Ki": 22},
      {"smiles": "CS(=O)(=O)N1CCC(=C(c2ccc(-c3cccc(C#N)c3)cc2)c2nc3cc(F)c(C(F)(F)F)cc3[nH]2)CC1", "Ki": 71.4},
      {"smiles": "CCN(CC)CCN1CCC2(CC1)CC2(c1ccc(-c2cccc(C#N)c2)cc1)c1nc2cc(F)c(C(F)(F)F)cc2[nH]1", "note": "(stereo not given)", "Ki": 15},
      {"smiles": "CN(C)C(=O)N1CCC2(CC1)CC2(c1ccc(-c2cccc(C#N)c2)cc1)c1nc2cc(F)c(C(F)(F)F)cc2[nH]1", "note": "(stereo not given)", "Ki": 32},
      {"smiles": "N#Cc1cccc(-c2ccc(C(=C3CCNCC3)c3nc4cc(C(F)(F)F)c(F)cc4[nH]3)cc2)c1", "Ki": 3.6},
      {"smiles": "N#Cc1ccc(F)c(-c2ccc(C(=C3CCN(CC4CC4)CC3)c3nc4cc(C(F)(F)F)c(F)cc4[nH]3)cc2)c1", "Ki": 3.9},
      {"smiles": "CC(C)S(=O)(=O)N1CCC2(CC1)CC2(c1ccc(-c2cccc(C#N)c2)cc1)c1nc2cc(F)c(C(F)(F)F)cc2[nH]1", "note": "(stereo not given)", "Ki": 67},
      {"smiles": "N#Cc1cccc(-c2ccc(C(=C3CCN(CC4CC4)CC3)c3nc4cc(Cl)c(Cl)cc4[nH]3)cc2)c1", "Ki": 15},
      {"smiles": "CN(C)C(=O)N1CCC(=C(c2ccc(-c3cccc(C#N)c3)cc2)c2nc3cc(F)c(C(F)(F)F)cc3[nH]2)CC1", "Ki": 37}
    ]},
    {"target": "T1, Melanin-concentrating hormone receptor 1", "assay": "Binding affinity to human MCHR1 assessed as inhibition of MCH-mediated calcium ion influx by FLIPR assay", "assay_type": "functional", "conditions": "not given", "summary_of_the_method": "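Functional antagonism at human MCH-R1: cells expressing hMCH-R1 were read by FLIPR for block of MCH-mediated Ca2+ influx, and the value was reported as Kb.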", "units": {"Kb": "nM"}, "values": [
      {"smiles": "N#Cc1cccc(-c2ccc(C(=C3CCN(CC4CC4)CC3)c3nc4cc(Cl)c(Cl)cc4[nH]3)cc2)c1", "Kb": 70}
    ]},
    {"target": "Melanin-concentrating hormone receptor 1 (Mus musculus) (UniProt Q8JZL2)", "assay": "Inhibition of MCH-ADO binding to mouse brain at 30 mg/kg, po after 6 hrs", "assay_type": "functional, organism-based", "design": "dose 30 mg/kg", "conditions": "not given", "summary_of_the_method": "as §2", "units": {"inhibition": "%"}, "values": [
      {"smiles": "CC(=O)N1CCC(=C(c2ccc(-c3cccc(C#N)c3)cc2)c2nc3cc(F)c(C(F)(F)F)cc3[nH]2)CC1", "inhibition": 48},
      {"smiles": "N#Cc1cccc(-c2ccc(C(=C3CCN(CC4CC4)CC3)c3nc4cc(C(F)(F)F)c(F)cc4[nH]3)cc2)c1", "inhibition": 96},
      {"smiles": "N#Cc1ccc(F)c(-c2ccc(C(=C3CCN(CC4CC4)CC3)c3nc4cc(F)c(C(F)(F)F)cc4[nH]3)cc2)c1", "inhibition": 92},
      {"smiles": "N#Cc1cccc(-c2ccc(C(=C3CCN(CC4CC4)CC3)c3nc4cc(Cl)c(Cl)cc4[nH]3)cc2)c1", "inhibition": 68},
      {"smiles": "CN(C)C(=O)N1CCC(=C(c2ccc(-c3cccc(C#N)c3)cc2)c2nc3cc(F)c(C(F)(F)F)cc3[nH]2)CC1", "inhibition": 50}
    ]}
  ]
}
